Values belong to the compound of their own block, whether it stands above or below them. Calls of active or inactive are those of the source. The calls are words filed in the database; no cut-off is given here.
Legend:
[1] = test system: A-431; experiment: Cytotoxicity against human A431 cells overexpressing EGFR assessed as inhibition of cell proliferation treated for 12 hrs measured after 36 hrs by CYQUANT dye based assay; assay type: functional
[2] = target: Platelet-derived growth factor receptor beta (Homo sapiens, UniProt P09619); experiment: Inhibition of PDGF-BB-induced PDGFR beta phosphorylation in human SF539 cells overexpressing PDGFR beta pretreated for 60 mins prior to PDGF-BB addition measured after 10 mins by phosphotyrosine ELISA cytoblot analysis; assay type: cell-based, SF-539
[3] = target: T1, Vascular endothelial growth factor receptor 1 (Homo sapiens, UniProt P17948); experiment: Inhibition of VEGF-induced VEGFR1 phosphorylation in human A498 cells overexpressing Flt-1 pretreated for 60 mins prior to VEGF addition measured after 10 mins by phosphotyrosine ELISA cytoblot analysis; assay type: cell-based
[4] = target: T2, Vascular endothelial growth factor receptor 2 (Homo sapiens, UniProt P35968); assay type: cell-based, U-251
[5] = target: T1, Vascular endothelial growth factor receptor 1; experiment: Ratio of compound IC50 to CB676475 IC50 for VEGF-induced VEGFR1 phosphorylation in human A498 cells overexpressing Flt-1 by phosphotyrosine ELISA cytoblot analysis; assay type: cell-based
In short: (§1)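 Cells at 60–75% confluence serum-starved 18 h, then pretreated 60 min with serial compound dilutions starting at 10 before growth factor stimulation. Cells fixed 30 min at 60 °C, then 70% ethanol 30 min, blocked with 1% BSA in TBS 1 h, HRP-anti-phosphotyrosine overnight, luminol ELISA substrate; light emission imaged.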

[6] = test system: Chorioallantoic membrane; experiment: Inhibition of VEGF165/bFGF-induced angiogenesis in chicken chorioallantoic membrane assessed a s decrease in number of vessels formed treated 8 hrs after VEGF/bFGF addition measured after 48 hrs by dissecting microscopic analysis; assay type: functional; details: Gallus gallus
[7] = target: Epidermal growth factor receptor (Homo sapiens, UniProt P00533); assay type: cell-based, A-431;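 further: EGF-stimulated EGFR phosphorylation in human A431 cells, compound preincubation 60 min before EGF, phosphotyrosine ELISA cytoblot read 10 min after stimulation, inhibition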
[8] = test system: Chorioallantoic membrane; experiment: Ratio of compound IC50 to semaxanib IC50 for VEGF165/bFGF-induced angiogenesis in chicken chorioallantoic membrane by dissecting microscopic analysis; assay type: functional; details: Gallus gallus
[9] = test system: B16-F10; experiment: Antitumor activity against GFP-tagged mouse B16F10 cells isografted into syngeneic athymic Ncr nu/nu mouse assessed as decrease in tumor volume at 10 mg/kg, ip administered twice weekly starting from day 8 post-tumor inoculation; assay type: functional, organism-based; design: dose 10 mg/kg
In short: (§2)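 Mice bearing subcutaneous GFP-tagged B16-F10 tumors; treatment began once most tumors were caliper-measurable (day 8) after random sorting into groups. Dosing 10 mg/kg IP every Monday AM and Thursday PM; sham animals received water. Tumor length, width and depth measured Mon/Wed/Fri; volume = L×W×D; growth rate by linear regression. n = 7–10.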

[10] = test system: B16-F10; experiment: Antitumor activity against GFP-tagged mouse B16F10 cells isografted into syngeneic athymic Ncr nu/nu mouse assessed as decrease in tumor growth rate at 10 mg/kg, ip administered twice weekly starting from day 8 post-tumor inoculation; assay type: functional, organism-based; design: dose 10 mg/kg; in short: as §2
[11] = test system: B16-F10; experiment: Antiangiogenic activity against GFP-tagged mouse B16F10 cells isografted into syngeneic athymic Ncr nu/nu mouse assessed as decrease in vascular density at 10 mg/kg, ip administered twice weekly starting from day 8 post-tumor inoculation; assay type: functional, organism-based; design: dose 10 mg/kg
[12] = test system: B16-F10; experiment: Antimetastatic activity against GFP-tagged mouse B16F10 cells isografted into syngeneic athymic Ncr nu/nu mouse assessed as decrease in number of B16F10 lung metastases at 10 mg/kg, ip administered twice weekly starting from day 8 post-tumor inoculation by hematoxylin-eosin staining; assay type: functional, organism-based; design: dose 10 mg/kg
[13] = test system: A-431; experiment: Ratio of cisplatin IC50 to compound IC50 for human A431 cells overexpressing EGFR by CYQUANT dye based assay
[14] = target: T2, Vascular endothelial growth factor receptor 2; experiment: Ratio of compound IC50 to semaxanib IC50 for VEGF-induced VEGFR2 phosphorylation in human U251 cells overexpressing Flk-1 by phosphotyrosine ELISA cytoblot analysis; assay type: cell-based; details: U-251; in short: as §1
[15] = test system: Mus musculus; experiment: Toxicity in Ncr nu/nu mouse assessed as body weight loss at […], ip administered twice weekly measured for 6 weeks by whole animal toxicity assay; assay type: organism-based; details: in vivo, 1008 h
[16] = test system: Chorioallantoic membrane; experiment: Ratio of semaxanib IC50 to compound IC50 for VEGF165/bFGF-induced angiogenesis in chicken chorioallantoic membrane by dissecting microscopic analysis; assay type: functional; details: Gallus gallus
[17] = Toxicity in ip dosed Ncr nu/nu mouse assessed as maximum tolerated dose administered twice weekly by whole animal toxicity assay; assay type: organism-based; details: in vivo
[18] = test system: B16-F10; experiment: Antitumor activity against GFP-tagged mouse B16F10 cells isografted into syngeneic athymic Ncr nu/nu mouse assessed as decrease in tumor growth rate at […], ip administered twice weekly starting from day 8 post-tumor inoculation; assay type: functional, organism-based
[19] = test system: B16-F10; experiment: Antitumor activity against GFP-tagged mouse B16F10 cells isografted into syngeneic athymic Ncr nu/nu mouse assessed as decrease in tumor volume at […], ip administered twice weekly starting from day 8 post-tumor inoculation; assay type: functional, organism-based
[20] = test system: Mus musculus; experiment: Toxicity in Ncr nu/nu mouse assessed as body weight loss at 7.5 to 10 mg/kg, ip administered twice weekly measured for 6 weeks by whole animal toxicity assay; assay type: organism-based; design: dose 7.5-10 mg/kg, route intraperitoneal; details: in vivo, 1008 h
[21] = test system: B16-F10; experiment: Antimetastatic activity against GFP-tagged mouse B16F10 cells isografted into syngeneic athymic Ncr nu/nu mouse assessed as decrease in number of B16F10 lung metastases at […], ip administered twice weekly starting from day 8 post-tumor inoculation by hematoxylin-eosin staining; assay type: functional, organism-based
[22] = test system: Mus musculus; experiment: Toxicity in Ncr nu/nu mouse assessed as body weight loss at 15 to 20 mg/kg, ip administered twice weekly measured for 6 weeks by whole animal toxicity assay; assay type: organism-based; design: dose 15-20 mg/kg, route intraperitoneal; details: in vivo, 1008 h
[23] = test system: B16-F10; experiment: Antiangiogenic activity against GFP-tagged mouse B16F10 cells isografted into syngeneic athymic Ncr nu/nu mouse assessed as decrease in vascular density at […], ip administered twice weekly starting from day 8 post-tumor inoculation; assay type: functional, organism-based

T2 sequence (P35968 whole entry): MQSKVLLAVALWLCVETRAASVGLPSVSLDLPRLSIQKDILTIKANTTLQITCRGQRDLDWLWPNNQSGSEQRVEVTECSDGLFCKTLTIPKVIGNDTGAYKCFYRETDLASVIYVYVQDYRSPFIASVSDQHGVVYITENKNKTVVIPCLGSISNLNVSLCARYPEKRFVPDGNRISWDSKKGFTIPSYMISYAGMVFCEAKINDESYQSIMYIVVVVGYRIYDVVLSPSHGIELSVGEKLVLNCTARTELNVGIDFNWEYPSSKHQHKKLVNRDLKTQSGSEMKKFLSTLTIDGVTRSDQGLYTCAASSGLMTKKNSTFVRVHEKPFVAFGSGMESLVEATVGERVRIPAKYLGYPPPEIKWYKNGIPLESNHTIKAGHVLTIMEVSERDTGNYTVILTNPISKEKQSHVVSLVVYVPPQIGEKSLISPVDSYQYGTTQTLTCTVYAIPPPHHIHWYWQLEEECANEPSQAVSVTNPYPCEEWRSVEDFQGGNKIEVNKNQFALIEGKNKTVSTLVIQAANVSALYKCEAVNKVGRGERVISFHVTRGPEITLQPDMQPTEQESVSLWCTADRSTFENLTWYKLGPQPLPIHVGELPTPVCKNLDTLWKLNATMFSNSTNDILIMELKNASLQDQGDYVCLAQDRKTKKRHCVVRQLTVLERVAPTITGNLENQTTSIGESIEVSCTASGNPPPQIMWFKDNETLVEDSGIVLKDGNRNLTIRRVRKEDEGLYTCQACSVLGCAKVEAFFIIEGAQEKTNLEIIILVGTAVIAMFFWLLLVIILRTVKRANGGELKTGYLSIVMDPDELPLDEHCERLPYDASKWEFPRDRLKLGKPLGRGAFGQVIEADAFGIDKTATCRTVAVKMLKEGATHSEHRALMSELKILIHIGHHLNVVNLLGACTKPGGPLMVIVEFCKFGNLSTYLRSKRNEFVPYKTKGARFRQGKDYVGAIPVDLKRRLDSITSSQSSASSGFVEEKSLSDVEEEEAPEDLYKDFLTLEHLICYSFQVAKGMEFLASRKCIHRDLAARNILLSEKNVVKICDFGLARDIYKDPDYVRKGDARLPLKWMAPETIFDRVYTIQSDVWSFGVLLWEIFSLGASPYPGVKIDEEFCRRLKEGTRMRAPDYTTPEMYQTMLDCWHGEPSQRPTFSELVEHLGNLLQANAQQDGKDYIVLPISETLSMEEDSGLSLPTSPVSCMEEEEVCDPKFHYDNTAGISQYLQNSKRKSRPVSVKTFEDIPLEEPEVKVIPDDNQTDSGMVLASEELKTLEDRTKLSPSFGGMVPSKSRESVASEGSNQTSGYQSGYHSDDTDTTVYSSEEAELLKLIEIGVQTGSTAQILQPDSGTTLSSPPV
Platelet-derived growth factor receptor beta, sequence (P09619 whole entry): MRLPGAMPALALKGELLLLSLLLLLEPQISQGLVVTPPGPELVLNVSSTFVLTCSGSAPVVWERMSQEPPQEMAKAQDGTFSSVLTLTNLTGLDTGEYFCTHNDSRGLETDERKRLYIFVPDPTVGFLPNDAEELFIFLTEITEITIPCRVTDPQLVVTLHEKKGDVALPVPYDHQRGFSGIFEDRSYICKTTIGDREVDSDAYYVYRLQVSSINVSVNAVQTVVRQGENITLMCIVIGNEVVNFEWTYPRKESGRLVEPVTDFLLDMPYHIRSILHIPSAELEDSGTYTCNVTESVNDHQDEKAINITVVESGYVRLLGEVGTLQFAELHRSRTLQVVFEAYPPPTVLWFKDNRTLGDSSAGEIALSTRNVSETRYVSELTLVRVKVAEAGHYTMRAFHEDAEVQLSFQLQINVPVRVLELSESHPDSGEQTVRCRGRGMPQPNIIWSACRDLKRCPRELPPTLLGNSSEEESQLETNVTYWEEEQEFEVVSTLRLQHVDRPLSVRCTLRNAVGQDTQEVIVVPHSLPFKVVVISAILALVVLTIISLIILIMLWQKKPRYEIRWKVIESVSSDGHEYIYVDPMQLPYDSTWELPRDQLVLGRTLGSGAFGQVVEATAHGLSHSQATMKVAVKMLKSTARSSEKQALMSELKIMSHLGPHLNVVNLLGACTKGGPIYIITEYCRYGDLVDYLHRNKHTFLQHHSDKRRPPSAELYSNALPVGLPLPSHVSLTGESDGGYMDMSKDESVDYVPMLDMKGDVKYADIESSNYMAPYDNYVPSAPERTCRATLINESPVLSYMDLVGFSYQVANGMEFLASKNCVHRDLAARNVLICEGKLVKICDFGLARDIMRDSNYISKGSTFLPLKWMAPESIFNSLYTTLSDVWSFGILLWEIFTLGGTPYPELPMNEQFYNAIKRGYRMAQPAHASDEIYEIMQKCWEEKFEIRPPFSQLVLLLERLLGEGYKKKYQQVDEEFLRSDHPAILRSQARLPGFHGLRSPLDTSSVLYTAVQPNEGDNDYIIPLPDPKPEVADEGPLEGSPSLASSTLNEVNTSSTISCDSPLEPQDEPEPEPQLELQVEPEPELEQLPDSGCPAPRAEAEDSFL
Epidermal growth factor receptor, sequence (P00533 whole entry): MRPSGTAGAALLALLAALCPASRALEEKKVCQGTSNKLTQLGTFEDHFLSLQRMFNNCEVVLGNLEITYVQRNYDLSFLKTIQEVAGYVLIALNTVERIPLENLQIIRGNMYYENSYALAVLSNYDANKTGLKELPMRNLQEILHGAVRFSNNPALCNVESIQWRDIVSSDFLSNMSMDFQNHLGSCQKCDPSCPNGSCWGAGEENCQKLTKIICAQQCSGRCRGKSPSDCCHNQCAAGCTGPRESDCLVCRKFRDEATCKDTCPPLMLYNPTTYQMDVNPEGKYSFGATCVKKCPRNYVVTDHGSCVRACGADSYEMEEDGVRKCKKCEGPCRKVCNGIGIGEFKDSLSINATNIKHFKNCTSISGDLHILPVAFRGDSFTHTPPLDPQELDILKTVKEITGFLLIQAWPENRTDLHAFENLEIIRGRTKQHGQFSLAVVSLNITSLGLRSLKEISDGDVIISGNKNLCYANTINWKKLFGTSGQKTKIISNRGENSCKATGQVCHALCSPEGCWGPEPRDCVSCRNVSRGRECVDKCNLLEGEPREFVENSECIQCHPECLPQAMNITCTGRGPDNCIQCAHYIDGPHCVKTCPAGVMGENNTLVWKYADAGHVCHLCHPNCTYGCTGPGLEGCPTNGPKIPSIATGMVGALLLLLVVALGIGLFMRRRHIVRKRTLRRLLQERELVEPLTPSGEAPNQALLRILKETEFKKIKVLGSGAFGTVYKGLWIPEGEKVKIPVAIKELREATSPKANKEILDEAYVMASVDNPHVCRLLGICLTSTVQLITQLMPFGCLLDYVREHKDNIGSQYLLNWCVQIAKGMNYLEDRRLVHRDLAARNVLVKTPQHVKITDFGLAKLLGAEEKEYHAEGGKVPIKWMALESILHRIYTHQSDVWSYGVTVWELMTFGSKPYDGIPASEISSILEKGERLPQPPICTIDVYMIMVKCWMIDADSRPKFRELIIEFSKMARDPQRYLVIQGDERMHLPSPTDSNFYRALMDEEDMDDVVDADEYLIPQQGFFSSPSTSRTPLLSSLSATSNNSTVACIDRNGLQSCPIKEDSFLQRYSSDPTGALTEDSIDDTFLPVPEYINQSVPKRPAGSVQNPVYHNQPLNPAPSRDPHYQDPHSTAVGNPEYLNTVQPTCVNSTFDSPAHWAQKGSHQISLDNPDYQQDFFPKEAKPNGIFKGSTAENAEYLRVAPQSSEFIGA
T1 sequence (P17948 whole entry): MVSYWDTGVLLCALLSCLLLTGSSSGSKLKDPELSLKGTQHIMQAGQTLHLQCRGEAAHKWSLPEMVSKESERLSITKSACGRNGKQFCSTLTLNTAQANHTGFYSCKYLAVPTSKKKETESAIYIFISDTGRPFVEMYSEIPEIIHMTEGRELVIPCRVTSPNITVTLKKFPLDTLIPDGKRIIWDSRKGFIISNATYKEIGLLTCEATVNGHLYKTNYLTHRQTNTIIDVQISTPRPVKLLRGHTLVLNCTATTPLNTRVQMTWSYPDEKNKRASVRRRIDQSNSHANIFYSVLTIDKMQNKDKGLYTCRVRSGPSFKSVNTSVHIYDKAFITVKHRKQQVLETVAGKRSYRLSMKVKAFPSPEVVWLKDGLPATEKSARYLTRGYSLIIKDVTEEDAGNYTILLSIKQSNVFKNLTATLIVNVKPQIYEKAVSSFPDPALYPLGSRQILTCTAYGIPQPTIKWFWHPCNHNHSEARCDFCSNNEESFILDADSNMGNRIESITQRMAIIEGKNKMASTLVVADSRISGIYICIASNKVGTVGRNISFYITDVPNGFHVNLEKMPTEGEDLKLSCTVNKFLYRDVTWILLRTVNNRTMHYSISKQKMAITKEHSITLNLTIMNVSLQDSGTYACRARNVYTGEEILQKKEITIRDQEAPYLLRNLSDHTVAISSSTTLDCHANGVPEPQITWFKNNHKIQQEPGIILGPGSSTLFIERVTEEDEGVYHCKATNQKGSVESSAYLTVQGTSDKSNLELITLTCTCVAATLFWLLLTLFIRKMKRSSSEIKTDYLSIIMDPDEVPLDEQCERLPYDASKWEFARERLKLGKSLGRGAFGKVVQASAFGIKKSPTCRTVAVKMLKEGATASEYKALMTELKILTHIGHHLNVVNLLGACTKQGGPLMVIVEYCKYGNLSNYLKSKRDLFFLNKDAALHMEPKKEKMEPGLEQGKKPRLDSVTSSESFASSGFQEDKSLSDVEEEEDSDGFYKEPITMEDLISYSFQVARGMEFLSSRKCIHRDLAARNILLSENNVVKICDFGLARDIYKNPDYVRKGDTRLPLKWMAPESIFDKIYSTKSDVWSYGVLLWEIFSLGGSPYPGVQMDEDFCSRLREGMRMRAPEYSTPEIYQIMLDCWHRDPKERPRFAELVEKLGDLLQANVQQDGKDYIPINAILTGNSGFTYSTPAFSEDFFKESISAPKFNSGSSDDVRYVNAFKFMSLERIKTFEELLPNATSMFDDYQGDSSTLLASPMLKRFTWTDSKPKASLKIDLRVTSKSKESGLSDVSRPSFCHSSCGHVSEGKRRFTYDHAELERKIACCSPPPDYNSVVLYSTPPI

Structure (SMILES): CN(Cc1cnc2nc(N)nc(N)c2n1)c1ccc(C(=O)N[C@@H](CCC(=O)O)C(=O)O)cc1
- inhibition [9]: Active
- inhibition [10]: Active
- inhibition [11]: Active
- inhibition [12]: Active

Structure (SMILES): C#Cc1cccc(Nc2nc(N)nc3[nH]c(CCc4ccccn4)cc23)c1
- IC50 [1]: 0.9 µM
- IC50 [2]: 331 µM
- Ratio IC50 [13]: 8
- IC50 [3]: 103 µM
- IC50 [4]: 43.6 µM
- Ratio IC50 [5]: 5
- IC50 [6]: 13.9 µM
- IC50 [7]: 19.9 µM

Structure (SMILES): Nc1nc(Nc2ccc(F)c(Cl)c2)c2cc(CCc3ccccn3)[nH]c2n1
- IC50 [1]: 27 µM
- IC50 [2]: > 500 µM
- IC50 [3]: > 200 µM
- IC50 [4]: > 200 µM
- IC50 [6]: 11.3 µM
- IC50 [7]: 111 µM

Structure (SMILES): Nc1nc(Nc2cccc(C(F)(F)F)c2)c2cc(CCc3ccccn3)[nH]c2n1
- IC50 [1]: 3.4 µM
- IC50 [2]: > 500 µM
- IC50 [3]: > 200 µM
- IC50 [4]: 16.7 µM
- Ratio IC50 [14]: 1.5
- IC50 [6]: 1.09 µM
- IC50 [7]: 19.3 µM

Structure (SMILES): Nc1nc(Nc2ccc(F)c(Br)c2)c2cc(CCc3ccccn3)[nH]c2n1
- IC50 [1]: 12.2 µM
- IC50 [2]: > 500 µM
- IC50 [3]: 93.6 µM
- IC50 [4]: 24.1 µM
- Ratio IC50 [14]: 2.4
- Ratio IC50 [5]: 5
- Activity [15]: 1%
- Ratio IC50 [16]: 1.2
- IC50 [6]: 0.07 µM
- MTD [17]: 12.5 mg/kg
- inhibition [18]: Active
- inhibition [19]: Active
- Activity [20]: Non-toxic
- inhibition [21]: Active
- Activity [22]: Toxic
- inhibition [23]: Active
- IC50 [7]: 85.9 µM

Now from value to compound, other results behind:

- IC50 [2]: > 500 µM
- IC50 [3]: 190 µM
- IC50 [4]: 151 µM
- Ratio IC50 [5]: 5
- IC50 [7]: 26.9 µM
Structure (SMILES): CC(C)(C)C(=O)Nc1nc(Nc2ccc(F)c(C(F)(F)F)c2)c2cc(CCc3ccccn3)[nH]c2n1
- IC50 [1]: 1.9 µM
- IC50 [6]: 8.6 µM

- IC50 [2]: 89.7 µM
- IC50 [3]: > 200 µM
- IC50 [4]: > 200 µM
- IC50 [7]: 5.4 µM
Structure (SMILES): CC(C)(C)C(=O)Nc1nc(Nc2ccc(F)c(Br)c2)c2cc(CCc3ccccn3)[nH]c2n1
- IC50 [1]: 1 µM
- IC50 [6]: 0.9 µM
- Ratio IC50 [8]: 10

- IC50 [2]: > 500 µM
- IC50 [3]: > 200 µM
- IC50 [4]: 124 µM
- IC50 [7]: 15.6 µM
Structure (SMILES): Nc1nc(Nc2ccc(F)c(C(F)(F)F)c2)c2cc(CCc3ccccn3)[nH]c2n1
- IC50 [1]: 3.2 µM
- IC50 [6]: 14 µM

- IC50 [2]: 13.4 µM
- IC50 [3]: > 50 µM
- IC50 [4]: 49.9 µM
Structure (SMILES): Nc1nc(Nc2cccc(Br)c2)c2cc(CCc3ccccn3)[nH]c2n1
- IC50 [1]: 19.6 µM
- IC50 [6]: 7.23 µM

- IC50 [2]: > 500 µM
- IC50 [3]: 130 µM
- IC50 [4]: 16.7 µM
- Ratio IC50 [14]: 1.5
- Ratio IC50 [5]: 5
- IC50 [7]: 12.8 µM
Structure (SMILES): CC(C)(C)C(=O)Nc1nc(Nc2cccc(C(F)(F)F)c2)c2cc(CCc3ccccn3)[nH]c2n1
- IC50 [1]: 2.9 µM
- IC50 [6]: 1.6 µM

- IC50 [2]: 430 µM
- IC50 [3]: 156 µM
- IC50 [4]: 126 µM
- Ratio IC50 [5]: 5
- IC50 [7]: > 200 µM
Structure (SMILES): C#Cc1cccc(Nc2nc(NC(=O)C(C)(C)C)nc3[nH]c(CCc4ccccn4)cc23)c1
- IC50 [1]: 29.9 µM
- IC50 [6]: 3.2 µM

- IC50 [2]: > 500 µM
- IC50 [3]: > 200 µM
- IC50 [4]: 89.3 µM
- IC50 [7]: 16.3 µM
Structure (SMILES): CC(C)(C)C(=O)Nc1nc(Nc2ccc(F)c(Cl)c2)c2cc(CCc3ccccn3)[nH]c2n1
- IC50 [1]: 2.6 µM
- IC50 [6]: 2 µM

— ChEMBL document CHEMBL2331499, “N2-Trimethylacetyl substituted and unsubstituted-N4-phenylsubstituted-6-(2-pyridin-2-ylethyl)-7H-pyrrolo[2,3-d]pyrimidine-2,4-diamines: design, cellular receptor tyrosine kinase inhibitory activities and in vivo evaluation as antiangiogenic, antimetastatic and antitumor agents” (Bioorg Med Chem, 2013)
